Source: article PMC8667933 (Journal of Enzyme Inhibition and Medicinal Chemistry, 2021)
Values belong to the compound of their own block, whether it stands above or below them.

Columns and labels:
ERRα = target: T1, ERRα (Homo sapiens, UniProt P11474); assay: ERRα functional assay: mammalian two-hybrid reporter gene assay; format: cell-based
T1 sequence (P11474 193-421 limits assumed): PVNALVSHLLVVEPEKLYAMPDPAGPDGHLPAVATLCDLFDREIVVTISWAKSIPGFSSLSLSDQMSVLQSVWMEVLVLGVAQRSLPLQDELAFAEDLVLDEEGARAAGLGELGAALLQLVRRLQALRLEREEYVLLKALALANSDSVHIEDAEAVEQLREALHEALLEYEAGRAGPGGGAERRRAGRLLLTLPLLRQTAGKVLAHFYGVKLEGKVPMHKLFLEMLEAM

[1] = Body weight and overt toxicity in xenograft mice; format: in vivo, BALB/c nude mice; settings: 30 mg/kg every other day, intraperitoneally, vs control group
[2] = system: ERRα-regulated target genes (PGC-1α, PDK4, osteopontin, pS2); assay: Quantitative RT-PCR of ERRα-regulated target genes in MDA-MB-231 cells; format: cell-based, human; settings: high-dose 3 μM, 24 h
Procedure, shortened: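 MDA-MB-231 cells exposed 24 h to 0.1% DMSO or test compound at 1 or 3 μM. Total RNA isolated with Trizol, reverse-transcribed, and analysed by real-time PCR for PGC-1α, PDK4, osteopontin (SPP1) and pS2 (TFF1) mRNA. Mean ± SEM of n = 3; two-tailed unpaired t-test vs vehicle.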

MDA-MB-231 [3] = assay: CCK-8 cell viability assay, MDA-MB-231; format: cell-based, human; settings: for suppression of cell proliferation: MDA-MB-231, 10 μM, CCK-8
Procedure, shortened: (§1)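 Log-phase cells seeded in 96-well plates and incubated overnight, then exposed to test compound or vehicle. Viability runs: 1, 3 and 10 μM for 24 h and 48 h. IC50: a range of concentrations for 24 h. Proliferation read by CCK-8 per kit procedure. Mean ± SEM of n = 3; two-tailed unpaired t-test vs vehicle.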

MCF-7 [4] = assay: Colony formation assay, MCF-7; format: cell-based, human; settings: MCF-7, high-dose 1 μM
Procedure, shortened: (§2)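 1 × 10^3 cells/well plated in 6-well plates and cultured overnight. Medium then replaced with vehicle or test compound at 0.3 or 1 μM. Exposure is 7 days per legend and 2 weeks (until colonies visible) per methods. Colonies washed with PBS, fixed in 4% paraformaldehyde, stained 30 min with 0.1% crystal violet, imaged and counted. n = 3, mean ± SEM, unpaired t-test.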

MDA-MB-231 [5] = assay: Colony formation assay, MDA-MB-231; format: cell-based, human
Procedure, shortened: as §2

MCF-7 [6] = assay: CCK-8 cell viability assay, MCF-7; format: cell-based, human; settings: for suppression of cell proliferation: MCF-7, 10 μM, CCK-8
Procedure, shortened: as §1

[7] = system: MDA-MB-231 xenograft tumour; assay: Breast cancer xenografts in nude mice; format: in vivo, BALB/c nude mice; settings: 30 mg/kg every other day, intraperitoneally, 30 days
Procedure, shortened: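 6-week-old BALB/c nude mice were implanted subcutaneously with 2 × 10^6 MDA-MB-231 cells each. Dosing began once tumours averaged >100 mm3: i.p. 30 mg/kg every other day for 30 days in 0.9% saline with 0.5% 2-phenylethanol and 1.5% Tween 80, vehicle-only controls. Tumours measured every 5 days, V = length × width² × 0.5; body weight every 10 days. n = 6, mean ± SEM, two-tailed unpaired t-test vs vehicle.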

[8] = system: MDA-MB-231 cells with ERRα knock-down; assay: Viability of MDA-MB-231 cells after ERRα knock-down; format: cell-based, human; settings: siRNA (legend: shERRα vs shCtrl)
MDA-MB-231 [9] = assay: Transwell invasion assay; format: cell-based, human; settings: 24 h
HCC-1937 = assay: CCK-8 cell viability assay, HCC-1937; format: cell-based, human; settings: for suppression of cell proliferation: HCC-1937, 10 μM, CCK-8
Procedure, shortened: as §1

MCF-7 [10] = assay: Transwell invasion assay; format: cell-based, human; settings: MCF-7, high-dose (3 μM), 24 h
[11] = system: MCF-7 and MDA-MB-231 cells; assay: Transwell migration assay; format: cell-based, human; settings: 24 h
ERRα LBD = target: T2, ERRα LBD (Homo sapiens, UniProt P11474); assay: TR-FRET co-activator assay; format: binding
T2 sequence (P11474 193-421 limits assumed): T1 sequence (P11474 193-421 limits assumed)

SMILES: O=[N+]([O-])c1ccc(S(=O)(=O)Nc2ccccc2Oc2ccccc2)cc1 [compound 8, 4-Nitro-N-(2-phenoxyphenyl)benzenesulfonamide]
- IC50 (ERRα): 1760 nM

SMILES: O=[N+]([O-])c1ccc(S(=O)(=O)Nc2ccccc2Oc2ccc(Cl)cc2)cc1 [compound 9, N-(2–(4-chlorophenoxy)phenyl)-4-nitrobenzenesulfonamide]
- IC50 (ERRα): 2020 nM

SMILES: COc1ccc(Oc2ccccc2NS(=O)(=O)c2ccc([N+](=O)[O-])cc2)cc1 [compound 11, N-(2–(4-methoxyphenoxy)phenyl)-4-nitrobenzenesulfonamide]
- influence on weight of mice and overt toxicity [1]: no notably compound-related influences on the weight of mice or any other symptoms of overt toxicity
- PGC-1α, PDK4, osteopontin and pS2 mRNA expression [2]: notably reduced
- IC50 (MDA-MB-231 [3]; Homo sapiens, MDA-MB-231, 24 h, read-out: IC50, cell proliferation): 9150 nM
- suppression of cell proliferation (MDA-MB-231 [3]; 24 h): 38.9%
- suppression of cell proliferation (MDA-MB-231 [3]; 48 h): 44.3%
- reduction of the number of colonies (MCF-7 [4]): 47.5%
- IC50 (ERRα): 800 nM
- fold more active than compound 10 (ERRα; ratio of IC50 values, compound 11 vs compound 10): 1.5 fold
- reduction of the number of colonies (MDA-MB-231 [5]; MDA-MB-231, high-dose 1 μM): 70.3%
- number of colonies (MDA-MB-231 [5]; MDA-MB-231, low-dose 0.3 μM): decreased significantly
- IC50 (MCF-7 [6]; Homo sapiens, MCF7, 24 h, read-out: IC50, cell proliferation): 15400 nM
- suppression of cell proliferation (MCF-7 [6]; 24 h): 23.5%
- suppression of cell proliferation (MCF-7 [6]; 48 h): 37.4%
- tumour growth inhibition ([7]; MDA-MB-231 xenograft): 23.58%
- tumour volume at the end of the experiment ([7]; control 1508 mm^3): 1152 mm^3
- effect of ERRα knock-down on compound-induced anti-proliferation [8]: knock-down of ERRα reduced compound 11 induced anti-proliferation
- effect on cell invasion (MDA-MB-231 [9]; MB-231 cells, low-dose (1 μM)): weak effect
- reduction in cell invasion (MDA-MB-231 [9]; MDA-MB-231, high-dose (3 μM)): 50.9%
- suppression of cell proliferation (HCC-1937; 24 h): 31.0%
- suppression of cell proliferation (HCC-1937; 48 h): 38.0%
- IC50 (HCC-1937; Homo sapiens, HCC1937, 24 h, read-out: IC50, cell proliferation): 14700 nM
- reduction in cell invasion (MCF-7 [10]): 31.5%
- inhibition of breast cancer cells migration ([11]; 1 μM): moderate inhibition
- inhibition of breast cancer cells migration ([11]; high-dose 3 μM): much more potently inhibitory effect
- IC50 (ERRα LBD): 681 nM

SMILES: COc1ccc(Oc2ccccc2NS(=O)(=O)c2ccc(N)cc2)cc1 [compound 12, 4-Amino-N-(2–(4-methoxyphenoxy)phenyl)benzenesulfonamide]
- IC50 (ERRα): > 10000 nM
- IC50, inhibition of ERRα transcriptional activity (ERRα; reporter gene assay, HEK 293 T cells, 48 h): inactive

SMILES: Nc1ccc(S(=O)(=O)Nc2ccccc2Oc2ccc(Cl)cc2)cc1 [compound 13, 4-Amino-N-(2–(4-chlorophenoxy)phenyl)benzenesulfonamide]
- IC50 (ERRα): 1610 nM

Continued by falling IC50 (ERRα), values first:

- IC50 (ERRα): 1880 nM
SMILES: Cc1ccc(Oc2ccccc2NS(=O)(=O)c2ccc(N)cc2)cc1 [compound 14, 4-Amino-N-(2-(p-tolyloxy)phenyl)benzenesulfonamide]

- IC50 (ERRα): 1230 nM
- inhibiting activity relative to compound 14 (ERRα; ratio of IC50 values, compound 10 vs compound 14): 1.5 times
SMILES: Cc1ccc(Oc2ccccc2NS(=O)(=O)c2ccc([N+](=O)[O-])cc2)cc1 [compound 10, 4-Nitro-N-(2-(p-tolyloxy)phenyl)benzenesulfonamide]
